Results reported in ChEMBL document CHEMBL4513216, “Probing the Open Global Health Chemical Diversity Library for Multistage-Active Starting Points for Next-Generation Antimalarials” (ACS Infect Dis, 2020).

Assay: Toxicity liver stage against HepG2, at 10uM
Assay type: cell-based
Design: test concentration 10 uM, cell line HepG2-A16-CD81EGFP
Conditions: human, HepG2-A16-CD81EGFP cells; read-out: INHIBITION
Summary of the method: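 Uninfected HepG2-A16-CD81EGFP cells, 3 × 10^3 per well, 1536-well, plated on prespotted compound at 10 μM final, parasite-free screening media added to match infected plates; puromycin 10 μM positive, DMSO 0.5% negative; run in parallel with 48 h PbLuc assay at 37 °C, 5% CO2; viability by CellTiter-Glo luminescence, normalized to controls.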

SMILES | cytotoxicity at 10 µM
CCCC(O)CN1CC(C)(C)CN(C(=O)CCc2ccccc2)CC1=O (stereo not given) | -15.4%
CSCC[C@H](NC(=O)N1CCC(Cc2ccccc2)CC1)C(=O)O | -1.55%
O=C1CC(c2cccnc2)c2c(c(C(=O)O)cn2-c2ccc(Cl)cc2)N1 (stereo not given) | -0.462%
COC(=O)CNC(=O)c1sccc1N(C)S(=O)(=O)c1ccc(Cl)cc1 | -15.4%
O=C(c1ccccc1F)N1CC(c2nc(-c3ccc[nH]c3=O)no2)C1 | 2.21%
O=C(c1ccco1)N1CCC(CSCc2ccco2)CC1 | -6.49%
CN(C)C(=O)Cc1ccc(NC(=O)c2cn(C)nn2)cc1 | -5.27%
C[C@H]1C[C@@H]2CCN(Cc3nccs3)C[C@H]2O1 | -3%
CCN1CC[C@]2(CN(C(=O)C3CCOCC3)C[C@H]2c2ccccc2)C1=O | 8.58%
O=S(=O)(C1CC1)N1CCn2c(Cn3cncn3)cnc2C1 | 12.2%
COCCN1C(=O)C2(CCC(C(=O)Nc3ccc(F)cc3)CC2)N=C1C (stereo not given) | 9.7%
c1ccc(CNCC2Cn3nncc3CO2)nc1 (stereo not given) | 4.93%
CCOCC1CC2(CCN(C(=O)C3CC=CC3)CC2)CO1 (stereo not given) | 1.5%
CN(C)c1nc(N2CCCC2)nc2c1CCN(C(=O)c1ccoc1)CC2 | 14.9%
CC(=O)N1CC[C@H]2C(=O)N(c3ccsc3)CCO[C@H]2C1 | 4.47%
COCCC1COC2(CCN(C(C)=O)CC2)C1 (stereo not given) | 8.19%
Cc1cc(C(=O)N2CCc3c(CN(C)C(C)C)n[nH]c3C2)[nH]n1 | -133%
O=C(NCc1ccccc1)c1nn(C2CCS(=O)(=O)C2)c2c1CCCC2 (stereo not given) | 5.92%
CC(C)OCCCNC(=O)c1c(-n2cnnn2)sc2c1CCCC2 | 11.9%
CSc1ccc(C2CC(=O)Nc3c2c(=O)[nH]n3C(C)C)cc1 (stereo not given) | 6.71%
O=C(CCO)N1CCOC2(CCCN(C(=O)c3ccco3)C2)C1 (stereo not given) | -11.7%
CN1CC(Oc2ccccc2)=NC(SCC(=O)Nc2ccccc2Cl)=N1 | -9.19%

SMILES | cytotoxicity at 10 µM
Cc1nc(N2CCCC2)ncc1-c1cc(O)nc(N2CCN(C)CC2)n1 | 2.6%
CC(C)S(=O)(=O)N1CCN(C(=O)c2cnn(C)c2Cl)CC1 | 1.6%
CNc1cccc(CC2COCCN(C(=O)c3cccnc3)C2)n1 (stereo not given) | -1.99%
c1cncc(CN2CCC(c3ccnc4nccn34)C2)c1 (stereo not given) | 5.78%
COCC(=O)N1CCC(c2cc3nc(C)cc(C(F)(F)F)n3n2)CC1 | 4.49%
CC(C)N1C(=O)CO[C@H]2CCN(C(=O)c3ccc4c(c3)CCC4)CC[C@@H]21 | 3.79%
CNc1ncc(CN2CCCC2c2[nH]ncc2C(=O)N(C)C)cn1 (stereo not given) | 2.91%
Cc1cc(-c2cccnc2)nc(C2CCCN2S(C)(=O)=O)n1 (stereo not given) | 4.36%
Cc1cc(C)nc(N2CCC(C(=O)Nc3ccc(C(C)C)cc3)CC2)n1 | -3.02%
CC(=O)N1CCCC(c2nccnc2-c2ccc(CO)cc2)C1 (stereo not given) | 1.03%
CC(C)CN1CCCC(c2nc(O)c3cc(F)ccc3n2)C1 (stereo not given) | 10.3%
CN(Cc1nnc(C2CC2)o1)Cc1ccccc1N1CCOCC1 | -7.83%
CCn1cc(S(=O)(=O)Nc2cccnc2-n2cccn2)nc1C | 3.21%
CN1CCC(NC(=O)c2cc(Br)cc(Cl)c2O)C1=O (stereo not given) | -5.79%
Oc1ccc(Br)c(CNc2cccc(-c3nnc[nH]3)c2)c1 | -38.9%
CS(=O)(=O)N1CCCC(C(=O)N2CCOc3ccccc32)C1 (stereo not given) | 0.421%
COc1ccc2c(c1)CCCN2Cc1nc(C)c(C)o1 | 4.74%
CC(C)(O)CN1CCN(C(=O)c2cccn2Cc2ccccc2)CC1 | -3.88%
Cc1ccc(CNC(CN2CCN(C)CC2)c2ccccc2)cc1C (stereo not given) | -7.49%
Cc1ncc2c(n1)CN(Cc1cccc3c1OCCO3)CC2 | -1.31%
CCc1ncc2c(n1)CN(Cc1ncc(C(C)(C)C)o1)CC2 | -15.9%
CCN(CC)C(=O)Nc1cccc(Oc2ccccn2)c1 | 8.12%

SMILES | cytotoxicity at 10 µM
COCCOCC(=O)Nc1ccccc1F | 14.7%
CCc1nnc2n1CCN(Cc1noc(-c3cccc(C)c3)n1)C2 | 12%
Cn1cc(C(O)CNC(=O)c2cc(Br)ccc2Cl)cn1 (stereo not given) | 2.06%
Cc1nn(CCC#N)c(C)c1CCC(=O)N(C)Cc1ccsc1 | -3.57%
CC(C)Cc1nc(CSC2CCCN(c3cnn(C)c3)C2=O)no1 (stereo not given) | 17.7%
CN(C)CCn1ccc2cc(NC(=O)NCc3ccon3)ccc21 | -2.51%
N#Cc1ccc(CNc2ncc(C#N)cc2Cl)cc1 | 17.7%
CN1CCN(c2cccc(Cl)c2CNCCS(C)(=O)=O)CC1 | -0.641%
Cc1ccc(S(=O)(=O)NC(=O)C2(c3ccc(F)cc3)CCC2)c(C)c1 | -1.09%
COCc1noc(-c2cc(Cl)c3c(c2)OCCCO3)n1 | 0.174%
O=C(CN(CC(O)c1ccc(F)cc1)C1CC1)Nc1cccnc1 (stereo not given) | -4.19%
Cc1cc(N2CCc3c(ncn3C)C2)n2nc(C(F)(F)F)nc2n1 | 4.11%
CCS(=O)(=O)NC(CCSC)C(=O)Nc1ccccc1C (stereo not given) | 1.06%
CN(CCCNC(=O)C1CCCN(C(N)=O)C1)S(C)(=O)=O (stereo not given) | -4.76%
CC(CO)NC(=O)c1ccc(NCc2ccccc2)cc1 (stereo not given) | -6.63%
CCC(NC(=O)NCC(=O)NC(C)C)c1cc(F)ccc1F (stereo not given) | 0.447%
CCCOc1cc(F)ccc1NC(=O)NCc1noc(C)n1 | 7.83%
CN(C)CCC1CCN(c2cc(N3CCCC3CO)ncn2)CC1 (stereo not given) | -6.27%
O=C(NCc1nccs1)N1CCOC(c2ccccc2Cl)C1 (stereo not given) | -3.67%
O=C(OCc1cc(=O)n2cc(Br)ccc2n1)c1ccc2c(c1)OCO2 | -7.37%
Cc1ccc(NC(=O)CNc2cccc3c2CCCC3)c(Br)c1 | 14.8%
Cc1cc(C(N)=O)ccc1NC(=O)c1nc(N2CCCC2)ncc1Cl | -8.94%

SMILES | cytotoxicity at 10 µM
Cc1ccc(-n2nnc(CC(=O)N3CCOCC3)c2C)cc1 | -12.9%
COc1ccc(Cn2cc(C(=O)N(C)Cc3ccon3)nn2)cc1 | 5.61%
CC(C)n1cccc1C(=O)N1CC[C@@H](NC(=O)c2ccccn2)[C@H](O)C1 | 2.35%
CCCc1nc(CN(CC)C(=O)c2ccc(S(C)(=O)=O)cc2)no1 | -5.03%
N#Cc1ccccc1C(=O)N1C[C@@H](CN2CCCCC2)[C@@H](CO)C1 | -0.165%
Cn1cc(CN(C(=O)C2COc3ccccc3C2)C2CC2)cn1 (stereo not given) | 1.81%
Cc1cccc(-c2nc(N)nc3c2CN(C(=O)c2ccncn2)C3C)c1 (stereo not given) | 4.65%
COCCC1(C(=O)O)CCCN(c2cc(C)c3ccccc3n2)C1 (stereo not given) | -38.7%
Cc1ccc(CN2CCN(c3ncnc4[nH]cnc34)CC2CCO)cc1 (stereo not given) | 28%
CC(C)c1nccc(C2(c3ccccc3Cl)CCNCC2)n1 | 1.93%
CCC(Nc1cccc(OC)c1)C(=O)N(CCOC)Cc1cnn(C)c1 (stereo not given) | -1.28%
CN(Cc1cc2n(n1)CCCNC2)Cc1ccno1 | 2.57%
O=C(c1ccc(S(=O)(=O)NC2CCC2)cc1)N1CC[C@H]2CNC[C@H]21 | -13.5%
CN(CCc1ccccc1)c1cnn(CC(=O)N2CCOCC2)c(=O)c1 | 1.77%
CN1CCCNC(=O)C12CCN(C(=O)c1ccc3[nH]cnc3c1)CC2 | -1.16%
C=C(C)COc1ccccc1NC(=O)NC1CCOCC1 | 4.67%
COCC(=O)N1CCC(c2nccn2CC2CC2)CC1 | -14.6%
Cc1cc(C)c2nc(CN3CC[C@@H](O)C3)cc(O)c2c1 | -6.23%
Cc1ccc2c(ccn2CCC(=O)O)c1 | -3.69%
NC(=O)c1cccc(OCC(=O)NS(=O)(=O)c2ccc3c(c2)CCC3)c1 | -6.22%
Cc1noc(C)c1CNC(=O)N1CCC(Cc2cnn(C)c2)C1 (stereo not given) | -8.66%
COc1c(C2CCCN2Cc2csc(C(C)C)n2)c(C)nn1C (stereo not given) | -1.53%

SMILES | cytotoxicity at 10 µM
Cc1nc(CN2CCCN(CCOc3cccc(C#N)c3)CC2)no1 | -5.85%
CC(C)c1noc(C(C)N2CCN(CCO)CC2)n1 (stereo not given) | -2.26%
O=C1NCc2ccc(NC(=O)C3CCCN3c3nccs3)cc21 (stereo not given) | -6.02%
Cc1cc(C)c(CNC(=O)C2CCCN(c3cnccn3)C2)c(=O)[nH]1 (stereo not given) | -13.7%
CN(Cc1ccc(F)cc1)C(=O)CN1CCOC(Cn2cncn2)C1 (stereo not given) | -4.07%
CC(C)(C)n1ncc2c1CCCC2NCc1cccc2c1OCO2 (stereo not given) | 3.37%
CCN1CCN(CC(C)(O)c2cccc(C(F)(F)F)c2)CC1 (stereo not given) | -11.4%
Cn1ccc(CN2CCC(CCc3ccc(O)cc3)CC2)cc1=O | 1.2%
Cc1noc(CN2Cc3ccccc3CC2c2nnc(C)o2)n1 (stereo not given) | -4.62%
Cc1cc(C2CCNCC2)nc(-c2ccsc2)n1 | -1.97%
Cc1cccc(N2CCCC3(C2)CN(S(=O)(=O)C2CC2)CCO3)c1 (stereo not given) | 11%
COCCN(C)C[C@@H]1CCC[C@@H]2CN(Cc3ccc(OC)nc3)C[C@@H]21 | 8.13%
Cc1nn(C)c(N(C)C)c1CNC1CCc2c(Cl)cccc21 (stereo not given) | -7.07%
Cn1nccc1-c1ncc2c(c1C(=O)O)CCN(Cc1ccncc1)C2 | 6.1%
Cn1cc(CN2CCC3(CC2)C(=O)Nc2ccccc23)cn1 | 0.134%
COCC(=O)N1CCCn2c(CN3CCCCC3)nnc2C1 | -15.8%
O=C(N1CCCC1)N1CC[C@H]2[C@H]1CCN2c1ncccn1 | -1.19%
CCOCc1cnc2n1CCN(Cc1scnc1C)C2C (stereo not given) | 8.85%
O=C(CC1CC1)N1C[C@@H]2CCN(c3cccnc3)C[C@@H]2C1 | 4.62%
CCN1C(=O)[C@H]2CN(CC(C)C)C[C@H]2C12CCN(S(C)(=O)=O)CC2 | 10.3%
c1ccc(CN2CCOC3(COCCN(c4ncccn4)C3)C2)nc1 (stereo not given) | 8.28%
CN(C)C(=O)[C@H]1C[C@H]2CN(S(=O)(=O)Cc3ccccc3)C[C@@H]1O2 | 4.81%
